Assay results collected from several papers.
GSK3B: Glycogen synthase kinase-3 beta (GSK3B, Homo sapiens, UniProt P49841)
AVPR1A: Vasopressin V1a receptor (AVPR1A, Homo sapiens, UniProt P37288)
PTGS2: Prostaglandin G/H synthase 2 (PTGS2, Ovis aries, UniProt P79208)

SMILES | target | assay | system | conditions | inhibition
Cc1c(C(N)=O)cc([N+](=O)[O-])cc1[N+](=O)[O-] | GSK3B | enzyme activity, inhibitor, ADP detection |  | 100 µM | 17.1%
COc1cc(NC(C)=O)c(Cl)cc1C(=O)Nc1nccs1 | AVPR1A | cell-free assay |  | 10 µM | -0.8%
CC[C@H]1C(=O)OC[C@@H]1Cc1cncn1C.O=[N+]([O-])O | GSK3B | enzyme activity, inhibitor, ADP detection |  | 100 µM | 28.2%
CS(=O)(=O)Nc1cccc(-c2csc(NC(=O)CSc3nc4nccnc4c(=O)n3CCc3ccccc3)n2)c1 | Phosphatidylinositol 4-kinase type 2-beta (PI4K2B, Homo sapiens, UniProt Q8TCG2) | enzyme activity, inhibitor |  | 10 µM | -5%
O=C(c1ccc(Cl)cc1)N(Cc1ccccc1)C1CCCCC1 | Motilin receptor (MLNR, Homo sapiens, UniProt O43193) | cell-free assay |  | 10 µM | 18.7%
CC/C(=N\NC(=O)NCc1cccc(O)c1)c1ccc(O)c(C)c1O | [Pyruvate dehydrogenase (acetyl-transferring)] kinase isozyme 2, mitochondrial (PDK2, Homo sapiens, UniProt Q15119) | enzyme activity, inhibitor |  | 0.1 µM | -2.1%
Cc1[nH]c(=O)c(C#N)cc1-c1ccncc1 | GSK3B | enzyme activity, inhibitor, ADP detection |  | 100 µM | 27.6%
CCN(c1cc(C#CCN2CCOCC2)cc(C(=O)NCc2c(C)cc(C)[nH]c2=O)c1C)[C@H]1CC[C@H](N(C)CCOC)CC1 | Protein arginine N-methyltransferase 8 (PRMT8, Homo sapiens, UniProt Q9NR22) | enzyme activity, inhibitor |  | 1 µM | 9%
CCc1cccc2c3c([nH]c12)C(CC)(CC(=O)O)OCC3 (stereo not shown) | GSK3B | enzyme activity, inhibitor, ADP detection |  | 100 µM | 40.8%
Ic1cccc2cnccc12 | Protein mono-ADP-ribosyltransferase TIPARP (TIPARP, Homo sapiens, UniProt Q7Z3E1) | enzyme activity, inhibitor |  | 10 µM | 2%
O=c1c(O[C@@H]2O[C@H](CO)[C@@H](O)[C@H](O)[C@H]2O)c(-c2ccc(O)cc2)oc2cc(O[C@@H]3O[C@H](CO)[C@@H](O)[C@H](O)[C@H]3O)cc(O)c12 | PTGS2 | enzyme activity, inhibitor, absorbance |  | 50 µM | 54.8%
CN(C)C1CCN(CC#Cc2nn(C3CCCC3)c3nc(NCc4ccccc4)ncc23)C1 (stereo not shown) | Protein-tyrosine kinase 6 (PTK6, Homo sapiens, UniProt Q13882) | enzyme activity, inhibitor, FRET |  | 10 µM | 6%
Oc1cccc(Nc2nc(-c3ccc(F)cc3F)cs2)c1 | AVPR1A | cell-free assay |  | 10 µM | 1.2%
CC(=O)c1nn(CC(=O)N2C[C@H](F)C[C@H]2C(=O)Nc2cccc(Br)n2)c2ccc(-c3cnc(C)nc3)cc12 | Cathepsin G (CTSG, Homo sapiens, UniProt P08311) | enzyme activity, inhibitor |  | 10 µM | 0.4%
C[C@@H]1O[C@@H](OC[C@H]2O[C@@H](O[C@H]3[C@H](Oc4c(-c5ccc(O)cc5)oc5cc(O)cc(O)c5c4=O)O[C@H](CO)[C@@H](O)[C@@H]3O)[C@H](O)[C@@H](O)[C@@H]2O)[C@H](O)[C@H](O)[C@H]1O | PTGS2 | enzyme activity, inhibitor, absorbance |  | 50 µM | 57.5%
COc1cc([C@@H]2c3cc4c(cc3[C@@H](O[C@@H]3O[C@@H]5CO[C@@H](C)O[C@H]5[C@H](O)[C@H]3O)[C@H]3COC(=O)[C@H]23)OCO4)cc(OC)c1O | GSK3B | enzyme activity, inhibitor, ADP detection |  | 100 µM | 15.4%
CCN1CCN(Cc2ccc(NC(=O)c3ccc(C)c(/C=C/c4cnc5[nH]ccc5c4OC)c3)cc2C(F)(F)F)CC1 | Mitogen-activated protein kinase kinase kinase 5 (MAP3K5, Homo sapiens, UniProt Q99683) | target engagement in cells, inhibitor, chemoproteomics | A-375 | 50 nM | -33.8%
O=C1OC(CN2CCOCC2)CN1/N=C/c1ccc([N+](=O)[O-])o1 (stereo not shown) | GSK3B | enzyme activity, inhibitor, ADP detection |  | 100 µM | 20.2%
C[C@@H]1O[C@@H](O[C@H]2[C@H](Oc3c(-c4ccc(O)cc4)oc4cc(O)cc(O)c4c3=O)O[C@H](CO[C@@H]3O[C@H](CO)[C@@H](O)[C@H](O)[C@H]3O)[C@@H](O)[C@@H]2O)[C@H](O)[C@H](O)[C@H]1O | PTGS2 | enzyme activity, inhibitor, absorbance |  | 50 µM | 57.7%
